Source: ChEMBL document CHEMBL1649117, “GRL-02031, a novel nonpeptidic protease inhibitor (PI) containing a stereochemically defined fused cyclopentanyltetrahydrofuran potent against multi-PI-resistant human immunodeficiency virus type 1 in vitro” (Antimicrob Agents Chemother, 2009)

How the values were obtained:
Type in all cases: functional, organism-based
[1] = tested on: Human immunodeficiency virus 1; experiment: Antiviral activity against HIV1 ERS104pre infected in human PHA-PBC assessed as inhibition of p24 Gag protein production by ELISA; conditions: Human immunodeficiency virus 1, ERS104pre
Outline: (§1)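 Phytohemagglutinin-stimulated PBMs (10^6/ml) infected with 50 TCID50s of each primary isolate, cultured with or without drug in 10-fold serial dilutions. On day 7, supernatant p24 Gag was measured by automated chemiluminescent enzyme immunoassay. Triplicate.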

[2] = tested on: Human immunodeficiency virus 1; experiment: Antiviral activity against HIV1 NL4-3 harboring L10F/V32I/M46I/I54M//A71V/I84V amino acid substitution in protease encoding region infected in human MT4 cells assessed as inhibition of p24 Gag protein production selected at 5 uM of amprenavir by ELISA; conditions: Human immunodeficiency virus 1, NL4-3, MT4
Outline: (§2)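 Cell-free passage used day-7 supernatants. Variants were then tested in MT-4 cells (10^5/ml) with 100 TCID50s, with or without drug, at 37°C. Day-7 p24 Gag was read by chemiluminescent immunoassay; EC50 vs drug-free control; triplicate.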

[3] = tested on: Human immunodeficiency virus 1; experiment: Antiviral activity against HIV1 G harboring L10I/V11I/T12E/I15V/L19I/R41K/M46L/L63P/A71T/V82A/L90M in protease encoding region infected in human PHA-PBC assessed as inhibition of p24 Gag protein production by ELISA; conditions: Human immunodeficiency virus 1, G
Outline: (§3)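 Phytohemagglutinin-stimulated PBMs (10^6/ml) infected with 50 TCID50s of each primary isolate, cultured with or without drug in 10-fold serial dilutions. On day 7, supernatant p24 Gag was measured by automated chemiluminescent enzyme immunoassay. […] Triplicate.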

[4] = tested on: Human immunodeficiency virus 1; experiment: Antiviral activity against HIV1 A harboring L10I/I15V/E35D/N37E/K45R/I54V/L63P/A71V/V82T/L90M/I93L/C95F in protease encoding region infected in human PHA-PBC assessed as inhibition of p24 Gag protein production by ELISA; conditions: Human immunodeficiency virus 1, A; outline: as §1
[5] = tested on: Human immunodeficiency virus; experiment: Antiviral activity against HIV1 LAI infected in human MT2 cells after 7 days by MTT assay; conditions: Human immunodeficiency virus 1, LAI, MT2, 168 h
[6] = tested on: Human immunodeficiency virus 1; experiment: Antiviral activity against HIV1 NL4-3 harboring L10I/G48V/I54V/L90M amino acid substitution in protease encoding region infected in human MT4 cells assessed as inhibition of p24 Gag protein production selected at 5 uM of saquinavir by ELISA; conditions: Human immunodeficiency virus 1, NL4-3, MT4
Outline: as §2, with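 “HIV-1NL4-3 (500 TCID50s) was passaged in MT-4 cells, starting at 0.01–0.03 µM PI and raising the drug generally two- to threefold as virus propagated. Cell-free” for “Cell-free”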

[7] = tested on: Human immunodeficiency virus 1; experiment: Antiviral activity against HIV1 NL4-3 infected in human MT4 cells assessed as inhibition of p24 gag protein production by ELISA; conditions: Human immunodeficiency virus 1, NL4-3, MT4
Outline: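 MT-4 cells (10^5/ml) were infected with 100 TCID50s of HIV-1 and cultured at 37°C with or without various drug concentrations. On day 7, supernatant p24 Gag was measured by automated chemiluminescent enzyme immunoassay. […] Assays were run in triplicate.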

[8] = tested on: Human immunodeficiency virus 1; experiment: Antiviral activity against HIV1 B harboring L10I/I15V/E35D/N37E/K45R/I54V/L63P/A71V/V82T/L90M/I93L/C95F in protease encoding region infected in human PHA-PBC assessed as inhibition of p24 Gag protein production by ELISA; conditions: Human immunodeficiency virus 1, B; outline: as §3
[9] = tested on: Human immunodeficiency virus 1; experiment: Antiviral activity against HIV1 MOKW infected in human PHA-PBC assessed as inhibition of p24 Gag protein production by ELISA; conditions: Human immunodeficiency virus 1, MOKW; outline: as §3
[10] = tested on: Human immunodeficiency virus 1; experiment: Antiviral activity against HIV1 NL4-3 harboring L23I/K43I/M46I/I50L/G51A/A71V amino acid substitution in protease encoding region infected in human MT4 cells assessed as inhibition of p24 Gag protein production selected at 1 uM of atazanavir by ELISA; conditions: Human immunodeficiency virus 1, NL4-3, MT4
Outline: as §2, with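 “HIV-1NL4-3 (500 TCID50s) was passaged in MT-4 cells, starting at 0.01–0.03 µM PI and raising the drug generally two- to threefold as virus propagated. Cell-free” for “Cell-free”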

[11] = tested on: Human immunodeficiency virus 1; experiment: Antiviral activity against HIV1 NL4-3 harboring L10F/M46I/I54V/V82A amino acid substitution in protease encoding region infected in human MT4 cells assessed as inhibition of p24 Gag protein production selected at 1 uM of Lopinavir by ELISA; conditions: Human immunodeficiency virus 1, NL4-3, MT4; outline: as §2
[12] = tested on: Human immunodeficiency virus 1; experiment: Antiviral activity against HIV1 C harboring L10I/I15V/K20R/L24I/M36I/M46L/I54V/I62V/L63P/K70Q/V82A/L89M in protease encoding region infected in human PHA-PBC assessed as inhibition of p24 Gag protein production by ELISA; conditions: Human immunodeficiency virus 1, C; outline: as §3
[13] = tested on: Human immunodeficiency virus 1; experiment: Antiviral activity against HIV1 NL4-3 harboring L10F/D30N/K45I/A71V/T74S amino acid substitution in protease encoding region infected in human MT4 cells assessed as inhibition of p24 Gag protein production selected at 5 uM of nelfinavir by ELISA; conditions: Human immunodeficiency virus 1, NL4-3, MT4
Outline: as §2, with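 “HIV-1NL4-3 (500 TCID50s) was passaged in MT-4 cells, starting at 0.01–0.03 µM PI and raising the drug generally two- to threefold as virus propagated. Cell-free” for “Cell-free”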

[14] = tested on: Human immunodeficiency virus 1; experiment: Antiviral activity against HIV1 NL4-3 harboring L10F/L24I/M46I/L63P/A71V/G73S/V82T amino acid substitution in protease encoding region infected in human MT4 cells assessed as inhibition of p24 Gag protein production selected at 5 uM of indinavir by ELISA; conditions: Human immunodeficiency virus 1, NL4-3, MT4
Outline: as §2, with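 “HIV-1NL4-3 (500 TCID50s) was passaged in MT-4 cells, starting at 0.01–0.03 µM PI and raising the drug generally two- to threefold as virus propagated. Cell-free” for “Cell-free”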

[15] = tested on: Human immunodeficiency virus 1; experiment: Antiviral activity against HIV1 JSL harboring L10I/L24I/L33F/E35D/M36I/N37S/M46L/I54V/R57K/I62V/L63P/A71V/G73S/82A in protease encoding region infected in human PHA-PBC assessed as inhibition of p24 Gag protein production by ELISA; conditions: Human immunodeficiency virus 1, JSL; outline: as §3
[16] = tested on: Human immunodeficiency virus 1; experiment: Antiviral activity against HIV1 NL4-3 harboring M46I/V82F/I84V amino acid substitution in protease encoding region infected in human MT4 cells assessed as inhibition of p24 Gag protein production selected at 5 uM of ritonavir by ELISA; conditions: Human immunodeficiency virus 1, NL4-3, MT4
Outline: as §2, with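 “HIV-1NL4-3 (500 TCID50s) was passaged in MT-4 cells, starting at 0.01–0.03 µM PI and raising the drug generally two- to threefold as virus propagated. Cell-free” for “Cell-free”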

[17] = tested on: Human immunodeficiency virus 1; experiment: Antiviral activity against HIV1 NL4-3 harboring L10F/L33F/M46I/I47V/Q58E/V82I/I84V/I85V amino acid substitution in protease encoding region infected in human MT4 cells assessed as inhibition of p24 Gag protein production selected at 5 uM of GRL-02031 by ELISA; conditions: Human immunodeficiency virus 1, NL4-3, MT4; outline: as §2
[18] = tested on: Human immunodeficiency virus 1; experiment: Antiviral activity against HIV1 TM harboring L10I/K14R/R41K/M46L/I54V/L63P/A71V/V82A/L90M/I93L in protease encoding region infected in human PHA-PBC assessed as inhibition of p24 Gag protein production by ELISA; conditions: Human immunodeficiency virus 1, TM; outline: as §3
[19] = tested on: Human immunodeficiency virus 1; experiment: Antiviral activity against HIV1 MM harboring L10I/K43T/M46L/I54V/L63P/A71V/V82A/L90M/Q92K in protease encoding region infected in human PHA-PBC assessed as inhibition of p24 Gag protein production by ELISA; conditions: Human immunodeficiency virus 1, MM; outline: as §3

In the case of `CC(C)c1nc(CN(C)C(=O)N[C@H](C(=O)N[C@@H](Cc2ccccc2)C[C@H](O)[C@H](Cc2ccccc2)NC(=O)OCc2cncs2)C(C)C)cs1` [RITONAVIR], the EC50 [1] is reported as 36 nM, the EC50 [2] is reported as > 1000 nM and the EC50 [3] is reported as > 1000 nM. The EC50 [4] was > 1000 nM, the EC50 [5] was 38 nM and the EC50 [6] was > 1000 nM. For the same compound, the EC50 [7] was 21 nM, the EC50 [8] was > 1000 nM and the EC50 [9] was 36 nM. The EC50 [10] was 140 nM, the EC50 [11] was > 1000 nM and the EC50 [12] was > 1000 nM. The EC50 [13] was 80 nM, the EC50 [14] was > 1000 nM and the EC50 [15] was > 1000 nM. The EC50 [16] was > 1000 nM, the EC50 [17] was 260 nM and the EC50 [18] was > 1000 nM. For the same compound, the EC50 [19] was > 1000 nM.

In the case of `Cc1cccc(C)c1OCC(=O)N[C@@H](Cc1ccccc1)[C@@H](O)C[C@H](Cc1ccccc1)NC(=O)[C@H](C(C)C)N1CCCNC1=O` [LOPINAVIR], the EC50 [3] is reported as 130 nM, the EC50 [6] is reported as 700 nM and the EC50 [8] is reported as 250 nM. For the same compound, the EC50 [9] was 29 nM, the EC50 [10] was 25 nM and the EC50 [12] was 460 nM. The EC50 [13] was 290 nM, the EC50 [14] was > 1000 nM and the EC50 [15] was 740 nM. For the same compound, the EC50 [16] was 110 nM, the EC50 [18] was 230 nM and the EC50 [19] was 620 nM.
